Measured values of several laboratories.
Each line is one published result; the experiments were not run side by side.
Target: BDNF/NT-3 growth factors receptor (NTRK2, Homo sapiens, UniProt Q16620)

| Compound | observed | method | concentration | remaining binding [%] |
| --- | --- | --- | --- | --- |
| O=C(O)[C@@H]1[C@@H](Cn2nnc3ccccc3c2=O)CC[C@H]1C(=O)c1ccc(OCCC2CCOCC2)cc1 | cell-free assay | competition with immobilised ligand | 1 µM | 93 |
| Nc1ncc2c(n1)-c1c([nH]c3ccc(C#CC4CC4)cc13)CCCC2 | binding | competition with immobilised ligand | 1 µM | 77 |
| C[C@@H]1CCN(c2nccc(-c3cnn4ncccc34)n2)C1 | binding | – | 1 µM | 72 |
| COc1cnc(Nc2cccc(S(N)(=O)=O)c2)nc1N1CCN(c2ccccc2)CC1 | binding | competition with immobilised ligand | 1 µM | 75 |
| O=C(c1ccc(Nc2ncc(Cl)c(-c3ccc(Cl)s3)n2)cc1)N1CCC(N2CCCC2)CC1 | binding | competition with immobilised ligand | 1 µM | 5.3 |
| F[C@@H]1CCN(c2nccc(-c3cnn4ncccc34)n2)C1 | binding | – | 1 µM | 100 |
| c1cncc(-c2cccc(Nc3nccc(NC4CCCCC4)n3)c2)c1 | binding | competition with immobilised ligand | 10 µM | 16 |
| CCS(=O)(=O)c1cc2cc(C[C@@](O)(CC(C)(C)c3ccc(F)cc3C(N)=O)C(F)(F)F)[nH]c2cn1 | cell-free assay | competition with immobilised ligand | 1 µM | 84 |
| COc1ccnn2ncc(-c3ccnc(N(C)C)n3)c12 | binding | – | 1 µM | 87 |
| O=C(c1ccc(Nc2nccc(-c3cc4ccccc4s3)n2)cc1)N1CCC(N2CCCC2)CC1 | binding | competition with immobilised ligand | 1 µM | 59 |
| CC(C)CC(=O)N1CCc2nc(-c3ccc(Br)cc3)nc(N(C)Cc3ccccc3)c2C1 | cell-free assay | competition with immobilised ligand | 0.1 µM | 100 |
| CN(c1nccc(-c2cnn3ncccc23)n1)C1CC1 | binding | – | 1 µM | 100 |
| CCN1CCN(Cc2ccc(C(=O)Nc3ccc(C)c(Oc4ccc5c(c4)CC(=O)N5)c3)cc2C(F)(F)F)CC1 | binding | competition with immobilised ligand | 1 µM | 81 |
| O=C(NCCCN1CCOCC1)c1ccc(Nc2nccc(-c3cc4ccccc4s3)n2)cc1 | binding | competition with immobilised ligand | 1 µM | 69 |
| CN([C@@H]1CCc2c(CC(=O)O)c3cc(S(C)(=O)=O)ccc3n2C1)S(=O)(=O)c1ccc(F)cc1 | cell-free assay | competition with immobilised ligand | 1 µM | 100 |
| O=C(Nc1c[nH]nc1C(=O)NC1CCNCC1)c1cc(F)cc(F)c1 | binding | competition with immobilised ligand | 1 µM | 71 |
| Cc1cnn2ncc(-c3ccnc(N(C)C)n3)c2c1 | binding | – | 1 µM | 84 |
| CCOCCn1cc(C(=O)Nc2ccc(-n3nc(-c4cccnc4)cc3C(F)(F)F)cn2)ccc1=O | cell-free assay | competition with immobilised ligand | 1 µM | 100 |
| COc1ncc2cc3ccccc3nc2c1C#N | cell-free assay | competition with immobilised ligand | 5 µM | 98 |
| N[C@@H]1CCN(c2nccc(-c3cnn4ncccc34)n2)C1 | binding | – | 1 µM | 100 |
| O=C(Nc1cnc(Oc2ccc(F)cc2)nc1)N1CCc2ncccc2[C@@H]1c1ccc(F)cc1 | cell-free assay | competition with immobilised ligand | 1 µM | 100 |
